# Bioassay records from PubChem.
# A selection: hits, their analogues and other compounds. The true share with any hit is near 4.6%.
# TAAR1 agonist: human TAAR1 agonism. Q96RJ0. CHO RD-HGA16 TAAR1, Fluo-8 calcium fluorescence; vehicle wells 0%, saturating PEA agonist 100%. activation, % at 3 µM. 360,000 tested, 0.99% active. AID 624467;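 active = activation above the mean activation of all test compounds in the run plus 3 SD, cut at about 38% in these data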
#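 System: CHO-derived RD-HGA16 cells with stable Gα16 and human TAAR1 / Times: 17-24 h plating, Fluo-8 75 min 37 °C, 30 min RT / Technique: calcium-sensitive Fluo-8 signal, excitation 470-495, emission 515-575 nm / Measure: % activation relative to PEA EC100 response / Benchmarks: DMSO and PEA EC100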
# TAAR1 antag: antagonists of human TAAR1; 360,000 tested, 1.5% active; inhibition, % at 3 µM; AID 624466; CHO RD-HGA16 TAAR1, Fluo-8 calcium fluorescence, antagonist;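 active = inhibition above a per-plate cutoff, the mean inhibition of test compounds on that plate plus 3 SD, cut at about 49% in these data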;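 note: 0% = DMSO plus EC80 beta-PEA response and 100% = DMSO alone without agonist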
#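 Material: CHO RD-HGA16 cells bearing hTAAR1; compound dosing: one-point dosing, 3 µM nominal final; schedule: dye loading 75 min at 37 °C, then 30 min room temperature; measured by: calcium fluorescence with Fluo-8; control set: vehicle and agonist controls; replication: n of 1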
# CHO parental Ca: counter-screen: ATP calcium response change in parental CHO cells; parental CHO-K1, ATP-induced calcium, Fluo-8 fluorescence; AID 463079; 330,000 tested, 0.63% active; inhibition, % at 5.6 µM;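 active = inhibition above that plate's mean sample inhibition plus 3 SD, cut at about 26% in these data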;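 note: 0% = ATP-challenged DMSO wells and 100% = DMSO wells without ATP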
#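 Material: Parental CHO cells | Reagent: ATP | Compound dosing: Single nominal dose of 5.6 µM per compound | Detection: Intracellular calcium via Fluo-8 no-wash fluorescent dye | Read-out: % inhibition of ATP-induced calcium mobilization | Benchmarks: Low control ATP plus DMSO, high control DMSO only | Replicates: Singlicate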
# OX1R antag-1: human HCRTR1 antagonism; CHO/OX1R cells, Fluo-8 calcium fluorescence, orexin A; 330,000 tested, 0.43% active; inhibition, % at 5 µM; O43613;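 active = inhibition above its plate's threshold, mean inhibition of all tested compounds on the plate plus 3 SD, cut at about 37% in these data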;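 note: 0% = orexin A challenge wells and 100% = SB-334867-A antagonist wells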
# Target sequence (O43613 whole entry, looked up): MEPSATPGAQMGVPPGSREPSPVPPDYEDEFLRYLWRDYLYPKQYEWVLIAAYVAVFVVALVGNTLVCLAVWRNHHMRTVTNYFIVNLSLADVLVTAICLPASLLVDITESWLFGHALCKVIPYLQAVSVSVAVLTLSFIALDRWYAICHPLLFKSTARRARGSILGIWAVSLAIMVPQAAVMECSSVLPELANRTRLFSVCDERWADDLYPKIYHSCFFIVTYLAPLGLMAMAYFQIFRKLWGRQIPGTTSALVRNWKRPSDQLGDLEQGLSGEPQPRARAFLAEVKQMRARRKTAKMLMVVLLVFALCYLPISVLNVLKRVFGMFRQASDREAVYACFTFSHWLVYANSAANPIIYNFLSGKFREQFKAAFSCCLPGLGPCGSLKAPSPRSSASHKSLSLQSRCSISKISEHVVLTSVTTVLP
# OX1R antag-2: blocks the human orexin 1 receptor; OX1R-expressing cells, FRET antagonist read-out; inhibition, % at 6.6 µM; 330,000 tested, 1.8% active; AID 485270; in the data active = inhibition mostly above about 38%, no sharp cut-off; inactive = mostly below about 40%;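 note: 0% = agonist challenge alone and 100% = reference antagonist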
# GPR7 antag: human neuropeptides B/W receptor 1 antagonism. 290,000 tested, 1.1% active. GPR7-expressing cells, fluorescence antagonist assay. AID 1861. P48145. inhibition, % at 4.4 µM; in the data active = inhibition above about 16%, passing the limit was not always enough;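 note: cells stimulated with the agonist NPW; 0% = agonist with vehicle and 100% = vehicle without agonist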
# Active calls of the source: *; / = not tested or not shown.
SMILES,TAAR1 agonist,TAAR1 antag,CHO parental Ca,OX1R antag-1,OX1R antag-2,GPR7 antag
O=C(COc1ccc(Cl)cc1)N1CCN(C/C=C/c2ccccc2)CC1,6,24,0,-12,2,-8
O=c1[nH]c(=S)[nH]c(O)c1N=Nc1ccc2c(c1)OCO2,2,2,6,-6,75*,14
Nc1c(Br)cc([N+](=O)[O-])cc1[N+](=O)[O-],-1,18,-7,-19,36*,/
NS(=O)(=O)c1ccc(-c2ccc(C=C3C(=O)NC(=O)NC3=O)o2)cc1,6,2,-1,-2,27,-4
COc1ccc(CNCCc2ccc(Cl)cc2Cl)cc1,5,-2,-7,-5,4,-10
O=c1[nH]c(O)c(N=Nc2cc(C(F)(F)F)ccc2Cl)c(=O)[nH]1,-3,8,-10,-22,35,-1
O=C1NC(=O)C2(CCCC2)C(=O)N1,1,0,/,/,/,/
CCOC(=O)C1=C(C(=O)OCC)C2(c3ccccc3)c3ccccc3C1(C)N2C (stereo unspecified),0,-40,/,/,/,/
COC(=O)c1ccc(CN2CCN(Cc3ccccc3)CC2)cc1,6,-1,-10,-10,12,-9
O=C(CSC1c2ccccc2-c2ccccc21)N/N=C/c1ccccc1O,8,38,-7,-1,60*,11
COC(=O)C1=C(c2ccc(S(C)(=O)=O)cc2)C[C@@H]2CC[C@H]1N2C(=O)NCCCOC(C)C,1,0,2,6,8,/
COC1C(OC(=O)c2ccc(C)[nH]2)C(O)C(Oc2ccc3c(O)c(NC(=O)c4ccc(O)c(CC=C(C)C)c4)c(=O)oc3c2Cl)OC1(C)C (stereo unspecified),-2,12,32*,36,11,14
O=c1[nH]c(=S)[nH]c(O)c1N=Nc1ccc(OC(F)F)cc1,0,-4,-12,-13,50*,5
C/C(=N\NC(N)=O)c1c(O)n(C)c(=O)n(C)c1=O,3,-2,35*,-10,14,-15
COC(=O)c1ccccc1N=Cc1c(O)[nH]c(=S)[nH]c1=O,1,-3,-3,-15,18,-4
O=C1NC(=O)N(c2ccc3c(c2)OCO3)C(=O)/C1=C\c1ccc(N2CCCCC2)o1,27,-2,-5,-4,71*,-5
O=c1c2cc(Br)ccc2[nH]c(=S)n1-c1ccccc1,0,30,-4,15,35,29*
C[C@]12CCC3C(CC[C@H]4C[C@@H](O)CC[C@]34C)C1C[C@@H](O)[C@@H]2O (stereo partly specified),9,0,/,/,/,/
O=[N+]([O-])c1ccc(N2CCCNCC2)c2ncccc12,3,8,-3,-6,40*,-5
O=[N+]([O-])c1ccc(NCc2ccc(Cl)cc2)c2ccncc12,16,-1,-22,-18,5,-10
CN(C)C(=O)Oc1ccc2nnc3ccnn3c2c1,-2,11,-4,-6,36*,-15
CC1CC(C)OP(=O)(OCCC#N)O1 (stereo unspecified),2,-17,/,/,/,/
CCOC(=O)c1cc2c(cn1)[C@H](CCO)NC2,3,-11,/,/,/,/
O=C1NC(=O)C(=Cc2ccc(SC3CCCCC3)o2)C(=O)N1,30,59*,1,-9,21,-16
C=CCn1c(O)c(C(C)=NCCc2ccccc2)c(=O)[nH]c1=O,40*,13,-16,-1,5,-1
SMILES,TAAR1 agonist,TAAR1 antag,CHO parental Ca,OX1R antag-1,OX1R antag-2,GPR7 antag
Oc1ccccc1C1NCc2ccccc2-n2cccc21 (stereo unspecified),3,-3,-19,-13,8,13
CCOc1ccc(-n2c(-c3ccoc3)nc3ccccc3c2=O)cc1,7,5,-13,-21,22,4
CCCCN1C(=O)/C(=C/C=C/c2ccco2)C(=O)NC1=S,18,15,/,/,/,-3
N#Cc1ccc2nc(-c3ccc(CN4CCC(n5nnc6ccccc65)CC4)cc3)c(-c3ccccc3)nc2c1,-1,46,/,/,/,/
Fc1c(F)c(F)c(N2CCNCC2)c(F)c1F,4,-22,10,-1,20,0
COC(=O)C1C(c2ccc(Cl)cc2)CC2CCC1N2C (stereo unspecified),2,-14,/,/,/,/
CN[C@H]1C[C@H]2O[C@@](C)([C@H]1OC)n1c3ccccc3c3c4c(c5c6ccccc6n2c5c31)C(=O)NC4,/,/,-14,-28,-18,30*
CCN1C[C@]2(OC(=O)c3ccccc3NC(C)=O)CCC(OC)C34C5C[C@H]6C(OC)[C@]5(O)[C@](O)(C[C@@H]6OC)C(C[C@@H]32)[C@H]14 (stereo partly specified),0,-6,-7,-19,6,-2
O=C(O)C(Br)Br,1,-3,/,/,/,/
Nc1ncc([N+](=O)[O-])s1,2,-18,-7,0,36*,/
Cc1nc2ccccc2c(=O)n1-c1cc([N+](=O)[O-])cc([N+](=O)[O-])c1,0,-14,-16,-30,74*,-21
COc1cccc(N=Nc2c(O)[nH]c(=S)[nH]c2=O)c1,-2,-14,-1,-9,69*,-9
Cc1nc2ccc(Cl)cc2c(-c2ccccc2)c1C(=O)O,0,-6,4,0,20,-3
Nc1ccc2ccc3cccc[n+]3c2c1,40*,8,37*,12,36,1
COC(=O)C1=C(c2cc3ccccc3o2)C[C@@H]2CC[C@H]1N2C(=O)NCc1cccc2ccccc12,7,6,-14,31,69*,/
Cc1ccc(N2C(=O)NC(=O)/C(=C/C=C/c3ccco3)C2=O)cc1,37,51*,-10,2,15,-2
Cc1cccc(NP(=O)(Oc2ccccc2F)Oc2ccccc2F)c1C,8,54*,47*,6,20,-4
CC(C)(O)[C@@H]1[C@H]2OC(=O)[C@@H]1[C@]1(O)C[C@H]3O[C@]34C(=O)O[C@H]2[C@]14C (tested in a mixture with another compound),/,/,-4,-8,10,/
CC(C)(C)c1cc(C=C(C#N)C#N)cc(C(C)(C)C)c1O,1,37,-5,-12,44*,/
CCN(CC)c1ccc(/C=C2/C(=O)NC(=O)N(CC3CCCO3)C2=O)cc1 (stereo unspecified),42*,13,-2,-9,38,0
N=C(N)c1c(O)n(C2CCCCC2)c(=O)n(C2CCCCC2)c1=O,46*,18,61*,26,15,-27
Cc1cc(C(=O)OC(C)C(=O)Nc2ccccc2)c(C)n1C1CC1 (stereo unspecified),-1,-39,/,/,/,/
O=C(O)c1ccc(/C=C/c2nc3ccccc3c(=O)n2-c2ccc(Br)cc2)cc1,9,20,-5,-3,43,-11
